For series [1], the target named is T1, Glyceraldehyde-3-phosphate dehydrogenase, glycosomal (Trypanosoma cruzi, UniProt P22513). Briefly: Inhibition of Trypanosoma cruzi glycosomal GAPDH. The method in brief:
(§1)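 Enzyme assays were run by isothermal titration calorimetry (ITC), probing the GAPDH NAD+ cosubstrate site and the active site. Affinity is reported as apparent Ki. Mode of inhibition was judged from how NAD+ and G3P KM and Vmax respond. Kinetic models were compared by second-order Akaike's information criterion.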

Series [2] is described as follows: Selectivity index, ratio of C57BL/6 mouse spleen cells to trypomastigotes forms of Trypanosoma cruzi Tulahuen infected in monkey LLC-MK2 cells. As to conditions: read-out: Selectivity Index. The series is classed as toxicity, cell-based.
The next series deals with Trypanosoma cruzi. In words: Trypanocidal activity against trypomastigotes forms of Trypanosoma cruzi Tulahuen infected in monkey LLC-MK2 cells after 24 hrs by beta-galactosidase reporter assay. The series is classed as functional.
The nature of series [3]: Cytotoxicity against C57BL/6 mouse spleen cells after 24 hrs using propidium iodide by flow cytometry. The series is classed as cell-based. An outline of the steps: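 Spleen cells were isolated from C57BL/6 mice by mechanical dissociation. They were incubated with compound at 5·10⁶ cells mL⁻¹ for 24 h at 37 °C under 5% CO2, then stained with 10 µg mL⁻¹ propidium iodide and analysed by flow cytometry. Two experiments were run in duplicate; mean plus standard deviation is reported.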

The target in series [4] is T1, Glyceraldehyde-3-phosphate dehydrogenase, glycosomal. Briefly: Non-competitive inhibition of Trypanosoma cruzi glycosomal GAPDH active site by ITC method. As to conditions: read-out: Ki(app). The method in brief:
as §1

Series [5] has the same target. Briefly: Competitive inhibition of Trypanosoma cruzi glycosomal GAPDH NAD+ binding site by ITC method. As to conditions: read-out: Ki(app). The method in brief:
as §1

The next series concerns Saccharomyces cerevisiae. Briefly: Cytotoxicity against Saccharomyces cerevisiae by FUN-1 fluorescence assay. As to conditions: in vivo. The series is classed as organism-based. An outline of the steps:
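Log-phase S. cerevisiae (CBMAI 0194) was grown in LB with 2% glucose and 10 mmol L⁻¹ acetate buffer, pH 5, at 37 °C. Cells were resuspended in NaHEPES pH 7.2 at 10⁷ cells mL⁻¹ and stained with FUN-1 (working solution 200 µmol L⁻¹) for 30 min, with or without compound, in 0.6% DMSO. Fluorescence (excitation 485 nm; emission 530/620 nm) was read every 10 min for 1 h at 37 °C. Viability was taken from the red/green ratio.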

T1 sequence (P22513 whole entry): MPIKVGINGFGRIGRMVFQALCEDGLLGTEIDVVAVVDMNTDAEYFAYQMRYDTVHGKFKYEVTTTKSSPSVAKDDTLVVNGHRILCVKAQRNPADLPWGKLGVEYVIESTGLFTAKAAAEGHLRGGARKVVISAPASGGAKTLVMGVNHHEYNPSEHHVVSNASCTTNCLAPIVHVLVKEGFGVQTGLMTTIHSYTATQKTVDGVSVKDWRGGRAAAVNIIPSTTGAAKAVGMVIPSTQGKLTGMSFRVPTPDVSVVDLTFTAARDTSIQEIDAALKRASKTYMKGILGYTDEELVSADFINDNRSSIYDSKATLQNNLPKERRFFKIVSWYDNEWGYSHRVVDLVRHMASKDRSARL

In the case of `CCOC(=O)c1cn([C@@H]2O[C@H](COC(=O)c3ccccc3)[C@@H](OC(=O)c3ccccc3)[C@H]2OC(=O)c2ccccc2)c2ccc(Cl)cc2c1=O`, the IC50 in series [1] is 40.7 µM.
For the molecule `O=C(O)c1cn([C@@H]2O[C@H](CO)[C@@H](O)[C@H]2O)c2cc(Br)ccc2c1=O`, in series [2], the selectivity ratio is over 27. The Activity was 18 µmol/L in the series with Trypanosoma cruzi and over 500 µmol/L in series [3]. The Ki in series [4] came out at 151 µM; in series [5], 16 µM.
With `Cc1ccc2c(=O)c(C(=O)O)cn([C@@H]3O[C@H](CO)[C@@H](O)[C@H]3O)c2c1`, the Ki in series [5] came out at 17.1 µM.
On to `COc1ccc2c(c1)c(=O)c(C(=O)O)cn2[C@@H]1O[C@H](CO)[C@@H](O)[C@H]1O`, for which, in series [2], the selectivity ratio came out at 1. The Activity (in the series with Trypanosoma cruzi; in series [3]) was over 500 µmol/L throughout. The Ki came to 305 µM in series [4] and 18.7 µM in series [5].
On to `O=C(O)c1cn([C@@H]2O[C@H](CO)[C@@H](O)[C@H]2O)c2ccc(Br)cc2c1=O`, for which the Activity result in the series on Saccharomyces cerevisiae is on record as “Toxic”. For the same molecule, the Ki in series [5] is 29.5 µM.
In the case of `Cc1ccc2c(c1)c(=O)c(C(=O)O)cn2[C@@H]1O[C@H](CO)[C@@H](O)[C@H]1O`, the Ki in series [5] was 57.6 µM.
Turning to `COc1ccc2c(=O)c(C(=O)O)cn([C@@H]3O[C@H](CO)[C@@H](O)[C@H]3O)c2c1`, in the series on Saccharomyces cerevisiae, the Activity result is given as “Toxic”. The Ki in series [4] is 105 µM; in series [5], 59.5 µM.
In the case of `O=C(O)c1cn([C@@H]2O[C@H](CO)[C@@H](O)[C@H]2O)c2ccc(Cl)cc2c1=O`, in series [5], the Ki worked out at 32.3 µM.
Turning to `O=C(Cn1ccnc1[N+](=O)[O-])NCc1ccccc1` [BENZNIDAZOLE], the selectivity ratio in series [2] is over 26. In addition, the results for the Activity (in the series on Trypanosoma cruzi; in series [3]) were 19 µmol/L and over 500 µmol/L, respectively.

The values above are taken from ChEMBL document CHEMBL2407047, “Molecular design, synthesis and biological evaluation of 1,4-dihydro-4-oxoquinoline ribonucleosides as TcGAPDH inhibitors with trypanocidal activity” (Bioorg Med Chem Lett, 2013).
